ChEMBL document CHEMBL2163276, “A peptide nucleic acid-aminosugar conjugate targeting transactivation response element of HIV-1 RNA genome shows a high bioavailability in human cells and strongly inhibits tat-mediated transactivation of HIV-1 transcription” (J Med Chem, 2012)
Activity calls are given as the source filed them. The rule behind the calls is not given here.

Tests used:
Nucleic Acid [1] = test: Inhibition of HIV1 transactivation response element RNA-mediated LTR expression transfected in human CEM cells coexpressing CMV-Tat at 1 and 2 uM after 24 hrs by luciferase reporter gene assay; type: cell-based; conditions: Human immunodeficiency virus 1; CCRF-CEM
Outline: (§1)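 CEM cells (0.5×10^6/well) transfected with pHIV-1 LTR-Luc (2 µg) and pRL-SV40 (500 ng), with or without pCMV-Tat (2 µg). Conjugates added 2 h later, and cells grown in RPMI/10% FBS at 37 °C. At 24 h, dual-luciferase read-out; firefly normalised to Renilla and expressed as % of untreated cells. Mean ± SEM of two independent experiments.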

Nucleic Acid [2] = test: Induction of HIV1 transactivation response element RNA cleavage in presence of metal ion; type: nucleic-acid assay; conditions: Human immunodeficiency virus 1
Nucleic Acid [3] = test: Binding affinity to HIV1 32-P labeled transactivation response element RNA at compound:RNA ratio of 1:1 after 1 hr by gel mobility shift assay; type: nucleic-acid assay; conditions: Human immunodeficiency virus 1
Outline: (§2)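 10 nM 32P-labelled 82-nt TAR RNA run-off transcript (T7) incubated with conjugate in 50 mM Tris-HCl pH 7.8, 60 mM KCl, 5 mM MgCl2, 1 h at room temperature. Molar ratios of conjugate to RNA were 0–5.0. Samples were run on native 8% polyacrylamide gel in TBE, 100 V, 4 h, room temperature, then PhosphorImager read-out.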

Nucleic Acid [4] = test: Inhibition of HIV1 transactivation response element RNA-mediated LTR expression transfected in human CEM cells coexpressing CMV-Tat at 1 uM after 24 hrs by luciferase reporter gene assay; type: cell-based; conditions: Human immunodeficiency virus 1, CCRF-CEM; outline: as §1
Nucleic Acid [5] = test: Induction of HIV1 transactivation response element RNA cleavage; type: nucleic-acid assay; conditions: Human immunodeficiency virus 1
Nucleic Acid [6] = test: Effect on HIV1 transactivation response element RNA-mediated LTR expression transfected in human CEM cells at 0.1 to 2 uM after 24 hrs by luciferase reporter gene assay; type: cell-based; conditions: Human immunodeficiency virus 1, CCRF-CEM; outline: as §1
Nucleic Acid [7] = test: Inhibition of HIV1 transactivation response element RNA-mediated LTR expression transfected in human CEM cells coexpressing CMV-Tat at 0.1 to 2 uM after 24 hrs by luciferase reporter gene assay; type: cell-based; conditions: Human immunodeficiency virus 1, CCRF-CEM; outline: as §1
Nucleic Acid [8] = test: Inhibition of transactivation response element RNA-mediated transcription in HIV1 pseudovirions infected in human CEM cells assessed as reduction in luciferase activity at 800 nM incubated 48 hrs post-infection measured after 72 hrs by reporter gene assay; type: cell-based; conditions: Human immunodeficiency virus 1, CCRF-CEM
Outline: (§3)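 CEM 12D7 cells (1×10^6 in 1 mL) infected 2 h with VSV-G-pseudotyped NL4-3.Luc.R-E- virions (14 ng p24), washed and cultured. Conjugate added 48 h post-infection. After 76 h, cells lysed and firefly luciferase measured; IC50 calculated. Mean of two independent experiments.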

[9] = Chemical stability of the compound in aqueous HCl solution after 3 days by HPLC analysis; type: physicochemical; conditions: buffer, 72 h
Outline: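 Conjugate held in 0.1 M aqueous HCl at 37 °C for 3 days. HPLC retention time compared with untreated sample.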

CCRF-CEM = test: Cytotoxicity against human CEM cells assessed as inhibition of [3H]thymidine incorporation at 0.1 and 0.5 mM after 48 hrs by scintillation counting; type: cell-based
Outline: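 CEM cells grown with conjugate (0.1 and 0.5 mM, dissolved in DMSO; final DMSO 5%) plus [methyl-3H]thymidine 5 µCi/mL for 48 h. Nucleic acids lysed with 1% NP-40, TCA-precipitated onto glass-fibre filters and scintillation counted. Results given as % of DMSO control, from three independent experiments.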

Nucleic Acid [10] = test: Inhibition of transactivation response element RNA-mediated transcription in HIV1 pseudovirions infected in human CEM cells assessed as reduction in luciferase activity incubated 48 hrs post-infection measured after 72 hrs by reporter gene assay; type: cell-based; outline: as §3
Nucleic Acid [11] = test: Binding affinity to HIV1 32-P labeled transactivation response element RNA assessed as gel mobility shift at compound:RNA ratio of 0.5:1 after 1 hr by gel mobility shift assay; type: nucleic-acid assay; conditions: Human immunodeficiency virus 1; outline: as §2
[12] = Human immunodeficiency virus 1, CCRF-CEM

Activity (Nucleic Acid [2]) | Activity (Nucleic Acid [3]) | Activity (Nucleic Acid [5]) | Stability [9] | IC50 (Nucleic Acid [10]; [12]) [nM] | Activity (Nucleic Acid [11]) [%] | SMILES | inhibition (Nucleic Acid [1]) | inhibition (Nucleic Acid [4]) [%] | Activity (Nucleic Acid [6]) | inhibition (Nucleic Acid [7]) | inhibition (Nucleic Acid [8]) [%] | Activity (CCRF-CEM) | inhibition (Nucleic Acid [10]; [12])
 |  |  |  |  |  | Cc1cn(CC(=O)N(CCNC(=O)CN(CCNC(=O)CN(CCNC(=O)CN(CCNC(=O)CN(CCNC(=O)CN(CCNC(=O)CN(CCNC(=O)CN(CCNC(=O)CN(CCNC(=O)CN(CCNC(=O)CN(CCNC(=O)CN(CCNC(=O)CN(CCNC(=O)CN(CCNC(=O)CN(CCNC(=O)CN(CCN)C(=O)Cn2cc(C)c(=O)[nH]c2=O)C(=O)Cn2ccc(N)nc2=O)C(=O)Cn2ccc(N)nc2=O)C(=O)Cn2ccc(N)nc2=O)C(=O)Cn2cnc3c(N)ncnc32)C(=O)Cn2cnc3c(=O)[nH]c(N)nc32)C(=O)Cn2cnc3c(=O)[nH]c(N)nc32)C(=O)Cn2ccc(N)nc2=O)C(=O)Cn2cc(C)c(=O)[nH]c2=O)C(=O)Cn2ccc(N)nc2=O)C(=O)Cn2cnc3c(N)ncnc32)C(=O)Cn2cnc3c(=O)[nH]c(N)nc32)C(=O)Cn2cnc3c(N)ncnc32)C(=O)Cn2cc(C)c(=O)[nH]c2=O)C(=O)Cn2ccc(N)nc2=O)CC(N)=O)c(=O)[nH]c1=O | inactive |  |  |  |  |  | 
inactive | Active | inactive | Stable | 800 | 50 | CO[C@H]1O[C@H](CN)[C@@H](OCCCCCC(=O)NCCN(CC(=O)NCCN(CC(=O)NCCN(CC(=O)NCCN(CC(=O)NCCN(CC(=O)NCCN(CC(=O)NCCN(CC(=O)NCCN(CC(=O)NCCN(CC(=O)NCCN(CC(=O)NCCN(CC(=O)NCCN(CC(=O)NCCN(CC(=O)NCCN(CC(=O)NCCN(CC(=O)NCCN(CC(N)=O)C(=O)Cn2cc(C)c(=O)[nH]c2=O)C(=O)Cn2ccc(N)nc2=O)C(=O)Cn2cc(C)c(=O)[nH]c2=O)C(=O)Cn2cnc3c(N)ncnc32)C(=O)Cn2cnc3c(=O)[nH]c(N)nc32)C(=O)Cn2cnc3c(N)ncnc32)C(=O)Cn2ccc(N)nc2=O)C(=O)Cn2cc(C)c(=O)[nH]c2=O)C(=O)Cn2ccc(N)nc2=O)C(=O)Cn2cnc3c(=O)[nH]c(N)nc32)C(=O)Cn2cnc3c(=O)[nH]c(N)nc32)C(=O)Cn2cnc3c(N)ncnc32)C(=O)Cn2ccc(N)nc2=O)C(=O)Cn2ccc(N)nc2=O)C(=O)Cn2ccc(N)nc2=O)C(=O)Cn2cc(C)c(=O)[nH]c2=O)[C@H](O)[C@H]1N |  | 75 | inactive | Active | 50 | Non-toxic | Dose-dependent effect
